Results on eleven molecules are retold here after ChEMBL document CHEMBL1944616, “Benzoxaborole antimalarial agents. Part 2: Discovery of fluoro-substituted 7-(2-carboxyethyl)-1,3-dihydro-1-hydroxy-2,1-benzoxaboroles” (Bioorg Med Chem Lett, 2012).

The subject of one series is Plasmodium falciparum. The series is described as follows: Antimalarial activity against ring stage Plasmodium falciparum 3D7 infected in human erythrocytes after 48 hrs by flow cytometry. Format: functional, organism-based. The note with it: 3D7, 48 h. Background: In flow cytometry, cells or beads pass a laser one at a time.
The nature of series [1]: Growth inhibition of human Jurkat cells at 25 uM after 72 hrs by MTT assay. Format: cell-based. Conditions: read-out: GI. A digest of the protocol: (§1)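 Cytotoxicity counter-screen on human Jurkat (T cell) and human HeLa (cervical carcinoma) cell lines. Selected compounds were tested at one fixed concentration each.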
(In general: Tetrazolium assays rely on reduction of a dye to a coloured formazan, in cell work by metabolically active cells.)

Series [2] is described as follows: Growth inhibition of human HeLa cells at 25 uM after 72 hrs by MTT assay. The class given is cell-based. The note with it: read-out: GI. A digest of the protocol: as §1

For orientation: IC50 means the concentration at which inhibition is half-maximal. Low values mean greater potency in that assay, high ones weaker potency in that assay.

The molecule `O=C(O)C(F)Cc1cccc2c1B(O)OC2` (stereo not given) displayed an IC50 in the series on Plasmodium falciparum of 830 nM.

In turn, `Cc1ccc(CCC(=O)O)c2c1COB2O` displayed an IC50 in the series with Plasmodium falciparum of 1450 nM. Take `CC(=O)Nc1ccc(CCC(=O)O)c2c1COB2O`: the IC50 with Plasmodium falciparum is above 5000 nM. `O=P(O)(O)CCc1cccc2c1B(O)OC2` showed an IC50 in the series with Plasmodium falciparum above 5000 nM. Also, the inhibition at 72 h, 25 µM in series [1] worked out at 3%; in series [2], 26%. In the case of `O=C1NC(=O)C(Cc2cccc3c2B(O)OC3)N1` (stereo not given), in the series with Plasmodium falciparum, the IC50 is above 5000 nM. The results for the inhibition at 72 h, 25 µM in series [1] and in series [2] were 14.1% and 67.7%, respectively. With `O=C(O)C1CCc2ccc3c(c2C1)B(O)OC3` (stereo not given), 1820 nM corresponded to half-maximal inhibition with Plasmodium falciparum (IC50). The molecule `O=C(O)CCc1c(Cl)ccc2c1B(O)OC2` gave an IC50 in the series with Plasmodium falciparum of 750 nM.

`COc1cc(CCC(=O)O)c2c(c1)COB2O` showed an IC50 with Plasmodium falciparum of 3480 nM. In the series on Plasmodium falciparum, `O=C(O)CCc1cc(Cl)cc2c1B(O)OC2` came in with a half-maximal inhibitory concentration (IC50) of 1330 nM. For `O=C(O)CCc1cc(F)cc2c1B(O)OC2`, the IC50 with Plasmodium falciparum is 61 nM. Against the preceding molecule, the IC50 is about 22-fold lower. Same read-out and setting: with `O=C1C(O)=C([C@H]2CC[C@H](c3ccc(Cl)cc3)CC2)C(=O)c2ccccc21` [ATOVAQUONE] the figure was 1 nM.
